The source of these data is ChEMBL document CHEMBL1144404, “Aminoimidazolylmethyluracil analogues as potent inhibitors of thymidine phosphorylase and their bioreductive nitroimidazolyl prodrugs” (J Med Chem, 2005).

Substrate in series [1]: Cc1cn([C@H]2C[C@H](O)[C@@H](CO)O2)c(=O)[nH]c1=O
Put plainly: (§1) Vmax against Escherichia coli thymidine phosphorylase. An outline of the steps:
(§2)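 Continuous UV assay at 355 nm and 25 °C in 0.2 mL of 0.1 M potassium phosphate pH 7.4, using recombinant E. coli TP (ca. 0.00883 units per assay) added to start the reaction. Substrate is thymidine or 5-nitro-2'-deoxyuridine; phosphorolysis to 5-nitrouracil followed (εM 13300 M-1 cm-1 for substrate).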

Substrate in series [2]: O=c1[nH]c(=O)n([C@H]2C[C@H](O)[C@@H](CO)O2)cc1[N+](=O)[O-]
Described as §1. An outline of the steps: as §2

Substrate in series [3]: O=c1[nH]c(=O)n([C@H]2C[C@H](O)[C@@H](CO)O2)cc1[N+](=O)[O-]
In words: Michaelis-Menten constant against Escherichia coli thymidine phosphorylase. An outline of the steps:
as §2

Substrate in series [4]: O=c1[nH]c(=O)n([C@H]2C[C@H](O)[C@@H](CO)O2)cc1[N+](=O)[O-]
Put plainly: Michaelis-Menten constant against human thymidine phosphorylase. Put shortly:
(§3)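 Recombinant human TP expressed in V79 Chinese hamster cells, 0.065 absorbance unit per assay. Continuous spectrophotometric assay at 355 nm, 25 °C, 0.1 M phosphate buffer pH 7.4, 0.2 mL total volume, with 5-nitro-2'-deoxyuridine as substrate; kinetic constants from initial rates.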

Substrate in series [5]: O=c1[nH]c(=O)n([C@H]2C[C@H](O)[C@@H](CO)O2)cc1[N+](=O)[O-]
In words: Vmax against human thymidine phosphorylase. Put shortly: as §3

B1: Thymidine phosphorylase (Escherichia coli K-12), P07650 (protein)
chain: MFLAQEIIRKKRDGHALSDEEIRFFINGIRDNTISEGQIAALAMTIFFHDMTMPERVSLTMAMRDSGTVLDWKSLHLNGPIVDKHSTGGVGDVTSLMLGPMVAACGGYIPMISGRGLGHTGGTLDKLESIPGFDIFPDDNRFREIIKDVGVAIIGQTSSLAPADKRFYATRDITATVDSIPLITASILAKKLAEGLDALVMDVKVGSGAFMPTYELSEALAEAIVGVANGAGVRTTALLTDMNQVLASSAGNAVEVREAVQFLTGEYRNPRLFDVTMALCVEMLISGKLAKDDAEARAKLQAVLDNGKAAEVFGRMVAAQKGPTDFVENYAKYLPTAMLTKAVYADTEGFVSEMDTRALGMAVVAMGGGRRQASDTIDYSVGFTDMARLGDQVDGQRPLAVIHAKDENNWQEAAKAVKAAIKLADKAPESTPTVYRRISE
For the protein B1, the Vmax – broadly, the top rate of the reaction or transport when substrate is in excess – in series [1] came to 1.15 mM/min; in series [2] it was 0.013 mM/min. Besides, in series [3], the Km – broadly, the substrate concentration at which the rate is half of its maximum – turned out to be 230 µM.

B2: Thymidine phosphorylase (Homo sapiens), P19971 (protein)
chain: MAALMTPGTGAPPAPGDFSGEGSQGLPDPSPEPKQLPELIRMKRDGGRLSEADIRGFVAAVVNGSAQGAQIGAMLMAIRLRGMDLEETSVLTQALAQSGQQLEWPEAWRQQLVDKHSTGGVGDKVSLVLAPALAACGCKVPMISGRGLGHTGGTLDKLESIPGFNVIQSPEQMQVLLDQAGCCIVGQSEQLVPADGILYAARDVTATVDSLPLITASILSKKLVEGLSALVVDVKFGGAAVFPNQEQARELAKTLVGVGASLGLRVAAALTAMDKPLGRCVGHALEVEEALLCMDGAGPPDLRDLVTTLGGALLWLSGHAGTQAQGAARVAAALDDGSALGRFERMLAAQGVDPGLARALCSGSPAERRQLLPRAREQEELLAPADGTVELVRALPLALVLHELGAGRSRAGEPLRLGVGAELLVDVGQRLRRGTPWLRVHRDGPALSGPQSRALQEALVLSDRAPFAAPSPFAELVLPPQQ
Turning to B2, the Michaelis constant (Km) in series [4] was 160 µM. The maximal velocity (Vmax) in series [5] was 0.0086 mM/min.
